Data set [1] deals with Mus musculus. Briefly: The ratio of AUC / dose (mM.h/uMol)/kg at 112 mg/kg dose after intravenous administration in mice serum; AUC/Dose (uM). In kind it is ADME, organism-based. On the set-up: dose 112 mg/kg, route intravenous. As to conditions: in vivo. In a few lines: (§1)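 Female NIH-Swiss mice (24-28 g), tail-vein injection of 112 mg/kg (437 µmol/kg) in saline (15 mg/mL); three mice per time point, ether anesthesia, exsanguination by heart puncture; serum and brain (homogenized 1:1 g:mL in ice-cold isotonic 0.05 M phosphate, pH 7.4) assayed by HPLC, UV 260 nm. Noncompartmental analysis of mean concentrations; AUC by Lagrange interpolation, extrapolated via terminal slope (last 3-5 points); t1/2 = 0.693/λz; AUC normalized to µmol/kg dose.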

Data set [2] deals with Mus musculus. Description: The ratio of AUC / dose (mM.h/uMol)/kg at 112 mg/kg dose after intravenous administration in mice brain; AUC/Dose (uM). In kind it is ADME, organism-based. On the set-up: dose 112 mg/kg, route intravenous. As to conditions: in vivo. In a few lines:
as §1

Data set [3] deals with Mus musculus. Description: The ratio of AUC / dose (mM.h/uMol)/kg at 112 mg/kg dose after oral administration in mice serum; AUC/Dose (uM). Format: ADME, organism-based. Also on record: dose 112 mg/kg, route oral. As to conditions: in vivo.
Data set [4] has as its system Mus musculus. Description: t1/2 was measured at 55 mg/kg dose by oral administration in mice brain; t1/2 (h); not detected. In kind it is ADME, organism-based. On the set-up: dose 55 mg/kg, route oral. As to conditions: in vivo.
Data set [5] in a line: (§2) The ratio of AUC /dose(uM); not detected. In kind it is ADME.
A short description of data set [6]: (§3) The ratio of AUC /dose (uM). In kind it is ADME.
Data set [7] is described as follows: as §2. In kind it is ADME. The source holds these as a separate data set.
Data set [8] in a line: as §3. Format: ADME. The source holds these as a separate data set.
Data set [9] deals with Mus musculus. Briefly: Pharmacokinetic parameter AUC was measured at 112 mg/kg dose by intravenous administration in mice brain; AUC (mM.h); not detected. In kind it is ADME, organism-based. Also on record: dose 112 mg/kg, route intravenous. The note with it: in vivo. A digest of the protocol: as §1
The subject of data set [10] is Mus musculus. Description: Pharmacokinetic parameter AUC was measured at 55 mg/kg dose by oral in mice brain; AUC (mM.h); not detected. Format: ADME, organism-based. Also on record: dose 55 mg/kg, route oral. The note with it: in vivo.
The nature of data set [11]: The ratio of AUC /dose(uM). Format: ADME.
For data set [12], the system named is Mus musculus. Briefly: t1/2 was measured AT 112 mg/kg dose by intravenous administration in mice brain; not detected. The note with it: in vivo.
Data set [13] deals with Mus musculus. Briefly: Pharmacokinetic parameter AUC was measured at 112 mg/kg dose by intravenous administration using FMAddA as substrate in mice brain; AUC 0-r (mM.h); not detected. Format: ADME, organism-based. Also on record: dose 112 mg/kg, route intravenous. The note with it: in vivo. A digest of the protocol:
as §1

Data set [14] concerns Mus musculus. Description: The ratio of AUC / dose (mM.h/umol)/kg at 112 mg/kg dose after intravenous administration in mice serum. In kind it is ADME, organism-based. Also on record: dose 112 mg/kg, route intravenous. As to conditions: in vivo. A digest of the protocol: as §1

For `Nc1ncnc2c1ncn2[C@@H]1O[C@H](CO)C[C@@H]1F` [LODENOSINE], the Ratio with Mus musculus [1] is listed as 0.04; in the data set on Mus musculus [2], 0.02; with Mus musculus [3], 0.005.

In the case of `OCC1CC(F)C(n2cnc3c(O)ncnc32)O1` (stereo not drawn), the T1/2 entry in the data set with Mus musculus [4] and in the data set on Mus musculus [12] was “Not detected” each time. The Ratio entry is “Not detected” in data set [5]; 0.48 in [6]; “Not detected” in data set [7]; 0.13 in data set [8]; 0.046 in data set [11]. The AUC entry in the data set on Mus musculus [9], with Mus musculus [10] and in the data set with Mus musculus [13] was “Not detected” each time.

As for `[N-]=[N+]=Nc1ncnc2c1ncn2C1OC(CO)CC1F` (stereo not drawn), the Ratio in the data set on Mus musculus [2] came to 0.06; in the data set on Mus musculus [3] it was 0.19; with Mus musculus [14] it was 1.01.

Turning to `CNc1ncnc2c1ncn2C1OC(CO)CC1F` (stereo not drawn), the Ratio in the data set with Mus musculus [1] amounted to 0.68; with Mus musculus [2], 0.09.
